According to publication PMC2720137 (Cancer cell, 2008):

What was measured:
[1] = test system: MCF10A cells expressing p110α-H1047R L814C; assay: MCF10A EGF-independent growth; assay type: cell-based, human; details: media lacking EGF, Alamar Blue
Method in brief: (§1)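 MCF10A cells were retrovirally transduced with pMIG p110α-H1047R mutants (IRES-GFP) after EcoR nucleofection, then FACS-sorted to >95% GFP+. Cells were seeded at 2 × 10^3 per 96-well in growth medium, and after 2 days switched to EGF-free medium with PI3K inhibitors (DMSO stocks 1:1000). Every 2 days: resazurin (120 µg/ml stock, 1:20) added for 2 h at 37°C plus 15 min RT, fluorescence read at ex 520/em 590 nm, and medium refreshed. Mean ± SEM.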

[2] = test system: MCF10A cells expressing p110α-H1047R I800M; assay: MCF10A EGF-independent growth; assay type: cell-based, human; details: media lacking EGF, Alamar Blue
Method in brief: as §1

[3] = test system: phospho-Akt (Thr308, Ser473) in L814C MCF10A cells; assay: Phospho-Akt western blot, L814C MCF10A cell line; assay type: cell-based, human; details: 1 hour treatment, serial dilutions
[4] = test system: MCF10A cells expressing p110α-H1047R I800L; assay: MCF10A EGF-independent growth; assay type: cell-based, human; details: media lacking EGF, Alamar Blue
Method in brief: as §1

[5] = test system: phospho-Akt (Thr308, Ser473) in I800M MCF10A cells; assay: Phospho-Akt western blot, I800M MCF10A cell line; assay type: cell-based, human; details: 1 hour treatment, serial dilutions
[6] = test system: phospho-Akt (Thr308, Ser473) in I800L MCF10A cells; assay: Phospho-Akt western blot, I800L MCF10A cell line; assay type: cell-based, human; details: for resistance of phospho-Akt levels: 1 hour treatment, serial dilutions; for change in inhibitor sensitivity of phospho-308 Akt: seen in phospho-308 Akt but not phospho-473
[7] = target: Myc-tagged p110α-H1047R I800L (Homo sapiens, UniProt P42336, H1047R/I800L); assay: In vitro PI3K assay, I800L mutant; assay type: biochemical; details: I800L vs p110α-H1047R, 10 μM ATP
[8] = test system: S. cerevisiae overexpressing membrane-localized p110α; details: ref Rodriguez-Escudero et al., 2005; cited from earlier work
[9] = test system: YRP1-pURA3-2μ-GAL1-p110αH1047R-CAAX; assay: Reverse halo assay; assay type: cell-based, S. cerevisiae; details: 10 μl of a 10 mM DMSO stock spotted on cellulose disc, SD −URA +Galactose
p110α = details: ref Brunn et al., 1996; Vlahos et al., 1994; cited from earlier work
[10] = test system: drug-permeablized YRP1 strain expressing p110α-CAAX; assay: Rescue of PI3K-induced growth inhibition, yeast serial dilutions; assay type: cell-based, S. cerevisiae; details: 5 μM PI-103, galactose
[11] = test system: Myc-tagged p110α-H1047R I800M; assay type: biochemical, human; details: I800M vs p110α-H1047R, 10 μM ATP
[12] = test system: wild-type AFS92 strain expressing p110α-CAAX; assay: Rescue of PI3K-induced growth inhibition, yeast serial dilutions; assay type: cell-based, S. cerevisiae; details: 5 μM PI-103, galactose
[13] = test system: phospho-Akt in p110α-expressing MCF10A cell lines; assay type: cell-based, human; details: 30 μM PI-103, 1 hour, after 24 hours EGF starvation, all cell lines
Method in brief: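 GFP-sorted MCF10A lines transduced with p110α mutants, at 40-70% confluence, were starved 24 h in MCF10A medium lacking EGF and insulin. They were then given normal growth medium and/or inhibitor (DMSO control) for 60 min. Cells were lysed in PI3K lysis buffer (50 mM Tris pH 7.4, 300 mM NaCl, 1% Triton X-100, phosphatase/protease inhibitors) and western blotted for phospho-Akt.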

[14] = test system: Myc-tagged p110α-H1047R L814C; assay type: biochemical, human; details: L814C vs p110α-H1047R, 10 μM ATP
[15] = test system: PI4KIIIβ with the mutation corresponding to Y836M; details: ref Balla et al., 2008; cited from earlier work

Sequence of Myc-tagged p110α-H1047R I800L (P42336 whole entry I800L/H1047R): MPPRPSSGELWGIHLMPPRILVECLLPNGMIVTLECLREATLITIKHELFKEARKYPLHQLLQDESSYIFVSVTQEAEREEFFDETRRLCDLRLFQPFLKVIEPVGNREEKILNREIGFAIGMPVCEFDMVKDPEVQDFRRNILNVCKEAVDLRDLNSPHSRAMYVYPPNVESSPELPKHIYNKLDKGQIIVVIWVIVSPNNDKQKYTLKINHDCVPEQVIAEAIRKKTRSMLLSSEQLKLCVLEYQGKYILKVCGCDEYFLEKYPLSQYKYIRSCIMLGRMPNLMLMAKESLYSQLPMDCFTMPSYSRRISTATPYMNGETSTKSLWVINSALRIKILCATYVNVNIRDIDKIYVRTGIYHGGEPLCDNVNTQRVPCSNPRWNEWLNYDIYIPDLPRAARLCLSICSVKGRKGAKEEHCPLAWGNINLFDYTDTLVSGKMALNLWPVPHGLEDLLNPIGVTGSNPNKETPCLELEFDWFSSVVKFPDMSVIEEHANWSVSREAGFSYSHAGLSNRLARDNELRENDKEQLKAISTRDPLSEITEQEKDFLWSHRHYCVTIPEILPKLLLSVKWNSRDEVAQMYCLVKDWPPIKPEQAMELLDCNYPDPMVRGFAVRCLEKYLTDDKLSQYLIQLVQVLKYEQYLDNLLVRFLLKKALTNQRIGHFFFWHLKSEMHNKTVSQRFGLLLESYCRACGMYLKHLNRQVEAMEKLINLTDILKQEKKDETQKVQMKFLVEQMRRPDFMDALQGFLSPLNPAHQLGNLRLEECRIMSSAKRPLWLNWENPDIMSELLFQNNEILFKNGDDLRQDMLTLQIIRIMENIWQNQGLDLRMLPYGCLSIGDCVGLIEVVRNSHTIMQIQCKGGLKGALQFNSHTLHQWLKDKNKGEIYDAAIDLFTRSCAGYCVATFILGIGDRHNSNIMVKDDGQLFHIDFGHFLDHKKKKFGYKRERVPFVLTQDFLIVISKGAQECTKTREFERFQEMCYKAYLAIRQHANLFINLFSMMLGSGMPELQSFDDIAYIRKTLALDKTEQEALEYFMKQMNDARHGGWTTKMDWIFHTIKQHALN

Compound | sensitization of cell growth [1] | inhibitor resistance of EGF-independent growth [2] | sensitization of phospho-Akt levels [3] | resistance of phospho-Akt levels [5] | resistance of phospho-Akt levels [6] | growth halo in reverse halo assay [9] | decrease in inhibitor potency (mutant IC50 / WT IC50) [11] | inhibitor resistance of EGF-independent growth [4] | decrease in inhibitor potency (mutant IC50 / WT IC50) [7] | further results
Cn1c(=O)n(-c2ccc(C(C)(C)C#N)cc2)c2c3cc(-c4cnc5ccccc5c4)ccc3ncc21 [BEZ-235] | minimal or no sensitization | less dramatic | sensitization is seen | Significant resistance is not observed | Significant resistance is not observed |  |  |  |  | inhibitor sensitization of EGF-independent growth [4]: sensitized; change in inhibitor sensitivity of phospho-308 Akt [6]: sensitization; change in inhibitor sensitivity in vitro [7]: sensitized
O=c1cc(N2CCOCC2)oc2c(-c3ccccc3)cccc12 [LY294002, 2-(4-morpholinyl)-8-phenyl-4H-1-benzopyran-4-one] |  |  |  |  |  | did not produce growth halos |  |  |  | reversal of p110α-induced growth inhibition [8]: partially reversed; potency as inhibitor of p110α and other PI3K family members (p110α): only a μM inhibitor
Oc1cccc(-c2nc(N3CCOCC3)c3oc4ncccc4c3n2)c1 [PI-103] | minimal or no sensitization | less dramatic |  | Significant resistance is not observed | Significant resistance is not observed |  | 5-10 fold | less dramatic | 5-10 fold | rescue of PI3K-induced growth inhibition [10]: completely rescues growth; rescue of PI3K-induced growth inhibition [12]: only partially rescues growth; change in inhibitor sensitivity of phospho-308 Akt [6]: Slight resistance; block of phospho-Akt stimulation by EGF-containing media [13]: blocked
Cc1ccc([N+](=O)[O-])cc1S(=O)(=O)N(C)/N=C/c1cnc2ccc(Br)cn12 [PIK-75] |  |  |  |  |  | produced only a thin ring of growth |  |  |  | 
COc1ccc2c(c1OC)N=C(NC(=O)c1cccnc1)N1CCN=C21 [PIK-90] | strong sensitization | most pronounced | approximately 5 fold |  | approximately 3 fold |  | 5-10 fold | most pronounced | 5-10 fold | drug sensitization (mutant IC50 / WT IC50) [14]: more than 10 fold
CC(=O)Nc1nc(C)c(-c2ccc(Cl)c(S(=O)(=O)NCCO)c2)s1 [PIK-93] | strong sensitization | most pronounced | ~30 fold | approximately 10 fold | approximately 3 fold |  | 5-10 fold | most pronounced | 5-10 fold | drug sensitization (mutant IC50 / WT IC50) [14]: approximately 100 fold; drug resistance of active mutant kinase [15]: resistant
COC[C@H]1OC(=O)c2coc3c2[C@@]1(C)C1=C(C3=O)[C@@H]2CCC(=O)[C@@]2(C)C[C@H]1OC(C)=O [wortmannin] |  |  |  |  |  | did not produce growth halos |  |  |  | drug resistance of active mutant kinase [15]: resistant
